KCC2 mod: modulators of human KCC2 chloride dependent transport; KCC2 cells, thallium flux FluoZin-2 fluorescence; B-score of Tl+ flux slope (higher = more flux/activation; lower = inhibition) at 10 µM; hit rate 2.2% among 190,000;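 active = thallium flux slope and its plate-corrected score both differing from the plate sample mean at a set confidence after two filtering rounds, in either direction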;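 also: slope of fluorescence scaled to starting intensity during 10 to 20 s after thallium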
KCNQ1 inh: blocks the human KCNQ1 potassium channel; hit rate 1.3% among 310,000; CHO-K1 KCNQ1, FluxOR thallium flux fluorescence; stronger effect = higher value; B-score at 10 µM;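 active = compounds whose thallium flux B-score, printed positive for inhibition, exceeds three library SD while starting fluorescence stays within three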;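 also: channel opened by potassium depolarization with thallium stimulus after 20 min compound exposure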
hERG rescue: compounds protecting human hERG from proarrhythmic drug block. CHO-hERG, FluxOR thallium flux, dofetilide IC70 present. activation (rescue from dofetilide block), less the hit threshold, % at 10 µM. hit rate 0.51% among 310,000. AID 1511;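 active = activation above the mean of controls blocked by dofetilide plus 5 SD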;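 also: thallium influx through hERG after potassium depolarization seen as dye fluorescence rise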
SUMO Mot1 rescue: blocks SUMOylation pathway, rescuing yeast Mot1-301 growth | S. cerevisiae Mot1-301 growth rescue, ATP luminescence, 38.5C; percent above DMSO median, 100 means doubled | growth rescue, % at 18.8 µM | hit rate 1% among 320,000;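 active = every valid replicate shows activation above 250% relative to neutral control wells; inactive = the rest, any valid replicate at or below 250%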;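 also: OY570 slx delta 5 strain wells were the positive control but not used for scaling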
AI-2 QS modul: modulates the Vibrio harveyi AI-2 quorum sensing system. Vibrio harveyi JMH597 AI-2 luminescence/OD600 ratio, 9 h; stronger effect = lower value; strain lacks LuxN and CqsS sensors; 0 = neutral-control median. activity change, % at 7.5 µM. hit rate 0.4% among 300,000. AID 2094; in the data active = activity change below about -75%, passing the limit was not always enough;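 also: luminescence divided by OD600 gain over 9 h not by final OD600 alone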
KCNQ1 pot: human KCNQ1 channel potentiation or activation; CHO-K1 KCNQ1, thallium flux FluxOR fluorescence; stronger effect = higher value; AID 2648; P51787; B-score at 10 µM; hit rate 0.35% among 310,000;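 active = fluorescence ratio B-score, a plate-corrected score, at least three library SD, with initial intensity B-score within 5 SD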
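Doses: Single concentration per compound, DMSO matched to controls | Test system: KCNQ1-transfected CHO-K1 cells | Timing: 90 min dye loading and 20 min compound exposure, both at room temperature | Measured by: Kinetic FluxOR thallium fluorescence, 10-s 1-Hz baseline, 110-s post-stimulus read | Medium: Assay buffer with matched DMSO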
Numbers without * were called inactive; i = inactive; x = not tested or not shown; + = active, no number. This is a sample that favours compounds with a hit; in the whole collection about 4.2% have one here.

SMILES	KCC2 mod	KCNQ1 inh	hERG rescue	SUMO Mot1 rescue	AI-2 QS modul	KCNQ1 pot
COc1cc(CNCCc2ccccc2)cc(Br)c1OCC(=O)Nc1ccccc1C	0.163	9*	-32.5	x	21.8	i
COc1ccccc1-c1nc(S(=O)(=O)c2ccc(Cl)cc2)c(N(C)C)o1	-0.248	i	5.4*	2.1	20.1	i
COC(=O)C1CCN(C(=O)CN2C(=O)NC(CC(C)C)C2=O)CC1 (configuration not stated)	x	x	x	0.1	x	x
CC12CCC(=O)N1C(C(=O)NCc1ccc(Cl)cc1Cl)CS2 (configuration not stated)	x	i	-13.4	1.2	17.2	i
CCCc1nc2ccccc2c(=O)n1/N=C/c1ccccc1O	x	6*	-16.2	-5.9	2.1	i
COC(=O)c1ccc(Oc2nc(Nc3ccc(C)c(C)c3)nc(N(C)C)n2)cc1	1.13	6*	-14.5	x	9.4	i
CCOC(=O)N1CCN(C(=O)C2CCC(C(=O)N3CCN(C(=O)OCC)CC3)CC2)CC1 (configuration not stated)	0.00701	x	x	x	x	x
O=C(N/N=C1\C(=O)c2cccc3cccc1c23)c1ccc(O)cc1	1.66	i	-5.6	-5.4	1.4	i
CC(=O)Oc1ccc(N(C(C)=O)S(=O)(=O)c2ccc(C)c([N+](=O)[O-])c2)cc1	-0.741	i	-0.7	-3.8	24.3	i
CCOc1ncccc1C(=O)OCC(=O)Nc1ccc(C(C)C)cc1	-1.55	i	-12.6	3.2	13.5	i
O=C(CCN1Cc2ccccc2C1)c1ccc2c(c1)OCCO2	0.0985	i	-5.2	114.9	16.7	8*
CCC(c1nnnn1CCOC)N1CCN(C(=O)c2ccco2)CC1 (configuration not stated)	0.752	i	-10.2	-13.4	9.8	i
CCOC(=O)C1(CCOC)CCN(Cc2cnc(-c3cccc(C)c3)nc2)CC1	-0.0399	i	-3.5	-2.4	23.2	i
CC(Oc1ccc2cc(-c3ccccc3)c(=O)oc2c1)C(=O)NCC1CCC(C(=O)O)CC1 (configuration not stated)	x	i	-10.8	742.7*	12.4	i
CC(OC(=O)CCc1c[nH]c2ccccc12)C(=O)c1ccccc1 (configuration not stated)	-1.48	i	-13.6	-21.4	-1.9	i
COc1cccc(-c2nnc(NC(C)=O)o2)c1	-0.0108	i	-12.8	2.2	16.0	i
Cc1ccc(NC(=O)c2ccccc2NS(=O)(=O)c2ccc(Cl)s2)cc1S(=O)(=O)N1CCOCC1	-4.22*	6*	-21.7	304.1	13.1	i
COc1ccc(-c2nsc3c(N4CCCCC4)ncnc23)cc1	0.101	i	8.0*	-17.8	0.1	i
CC[n+]1c(/C=C2/C=C(C)CC(C)C2)sc2ccccc21 (configuration not stated)	0.759	6*	-27.1	97.8	-2.3	i
CCOC(=O)C1CCN(c2nc(-c3ccccc3)nc3c2oc2ccccc23)CC1	x	i	-6.1	9.4	8.3	i
Cc1nc(N2CCCCC2C)c2c(C)c(C(=O)Nc3ccccc3C(F)(F)F)sc2n1 (configuration not stated)	-1.04	9*	-13.2	42.8	23.4	i
Cc1ccc(Cl)c(OCCN2CCc3ccccc3C2)c1	x	i	-1.7	322.9*	21.6	i
N#Cc1ccc(OCC(=O)OCC(=O)Nc2sccc2C(N)=O)cc1	x	x	x	-11.6	x	x
CCCCc1cc(=O)oc2cc(OCC(=O)NCc3ccccn3)ccc12	x	i	-4.4	321.6*	x	i
CS(=O)(=O)N(CC(O)Cn1c2ccccc2c2ccccc21)c1ccccc1 (configuration not stated)	0.447	i	-7.5	9.8	6.3	i
SMILES	KCC2 mod	KCNQ1 inh	hERG rescue	SUMO Mot1 rescue	AI-2 QS modul	KCNQ1 pot
Cc1nc2cc(Cl)ccc2c(=O)n1Cc1ccncc1	x	i	-5.0	-0.5	9.0	i
CC(NC(=O)c1ccc(Br)cc1)c1ccc2c(c1)CCCC2 (configuration not stated)	0.0735	i	7.8*	213.6	25.7	i
CCn1c2ccccc2c2cc(/C=N/NC(=O)c3ccccc3)ccc21	-1.08	i	6.4*	17.6	33.1	i
CC1(C)CC(c2nc(-c3ccc(Cl)cc3)cs2)CCS1 (configuration not stated)	1.7	9*	-10.2	3.9	50.2	i
Cc1ccc(CNC(=O)C2(NC(=O)Nc3ccc(C)cc3)CCCCC2)cc1	x	i	4.6*	-8.6	0.0	i
O=C(Oc1c(Cl)cc(Cl)c2cccnc12)c1ccco1	x	i	-7.2	217.5	-87.7*	i
COc1ccc(CCC(=O)OC(C)C(=O)c2ccc(C)cc2)cc1 (configuration not stated)	-0.184	i	-3.9	10.4	-0.7	i
O=C(O)c1ccc(CN2C(=O)c3cccc4c([N+](=O)[O-])ccc(c34)C2=O)cc1	x	10*	-7.8	x	9.9	i
Cn1c(=S)[nH]c2scc(-c3cccs3)c2c1=O	58.7*	i	57.9*	x	3.4	66*
CC(C)(C)c1ccc(COC(=O)CN2C(=O)NC3(CCCC3)C2=O)cc1	x	i	-18.8	7.6	13.4	i
CSc1ccccc1NC(=O)CN(Cc1ccccc1)S(C)(=O)=O	-0.84	i	-14.1	286.8*	13.3	i
COc1ccc(C(=O)NC(=S)NNC(=O)c2cnccn2)cc1	0.981	i	-4.9	35.5	-12.9	i
CC1(C)SC(=S)N(/N=C/c2ccccc2O)C1N(O)C(=O)Nc1ccccc1 (configuration not stated)	-0.43	8*	-16.2	399.5	-9.3	i
COc1cccc(/C=N/NC(=O)CNC(=O)C(c2ccccc2)c2ccccc2)c1O	x	i	-2.3	11.8	-2.5	i
CCCCCCCCCc1nc2sc3c(c2c(=O)n1NC(=O)c1ccccc1[N+](=O)[O-])CC(C)(C)OC3	1.81	8*	-9.0	-5.3	35.7	i
CCOc1ccc(S(=O)(=O)Nc2ccccc2C(=O)N2CCOCC2)cc1	x	i	-10.8	-0.9	9.9	i
O=C(CSc1nnnn1-c1ccccc1)N1CCc2ccccc21	-1.27	i	0.9	-2.1	27.6	i
CCCn1c(N)c(C(=S)NC(=O)C2CC2)c(=O)n(C)c1=O	14.1*	x	x	x	x	x
CCCCC(=O)Nc1ncc2c(n1)CC(C)(C)CC2=O	0.578	i	-6.1	-8.7	8.0	i
Nc1c(-c2cccc([N+](=O)[O-])c2)nc2ccccn12	0.537	i	-8.4	-10.9	1.6	i
C[C@H](NC(=O)c1nc[nH]c1C(=O)N[C@@H](CCCCNC(=O)OC(C)(C)C)C(=O)OC(C)(C)C)c1ccccc1	-0.634	i	-8.8	-1.5	21.1	i
